Data: ChEMBL document CHEMBL1133607, “Nonpeptide analogues of dynorphin A(1-8): design, synthesis, and pharmacological evaluation of kappa-selective agonists” (J Med Chem, 2000)
pKi: −log10 of the molar value.

Experiments:
[1] = biological target: T1, Delta-type opioid receptor (Rattus norvegicus, UniProt P33533); assay: Displacement of [3H]diprenorphine opioid receptor delta 1 on crude membrane fractions obtained from the whole rat brain (minus cerebellum); format: tissue-based
In short: (§1)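 Rat whole-brain (minus cerebellum) crude membranes, 1 mg protein/tube, in 50 mM Tris-HCl pH 7.4 with aprotinin, leupeptin and bacitracin. […] U50,488 and DAMGO (300 nM each) saturate κ and µ sites; 1 µM DPDPE defines nonspecific binding. Compounds tested at 10^-11 to 10^-5 M. Ki values are the mean of three experiments in duplicate.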

[2] = biological target: Kappa-type opioid receptor (Cavia porcellus, UniProt P41144); assay: Displacement of [3H]-U-69,593 from Opioid receptor kappa 1 in guinea pig cerebellar.
Mus musculus [3] = assay: Effective dose after 10 mg/kg of nor-BNI administered subcutaneously 10 min before agonist administered in mouse rotarod test; format: functional; conditions: sc, route subcutaneous
In short: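 Male albino Swiss mice received nor-BNI 10 mg/kg sc 10 min before agonist (sc, saline/0.5% CMC). 30 min after agonist, mice were placed on an accelerating rotarod with three trials; failure in any trial counted as impaired. ED50 is […].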

Mu-type opioid receptor [4] = biological target: T2, Mu-type opioid receptor (Rattus norvegicus, UniProt P33535); assay: Displacement of [3H]diprenorphine from opioid receptor mu 1 on crude membrane fractions obtained from whole rat brain (minus cerebellum); format: tissue-based
In short: as §1, with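 “and DADLE” for “and DAMGO”, “and δ” for “and µ”, “µM DAMGO” for “µM DPDPE”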

Mus musculus [5] = assay: Antinociceptive activity by measuring effective dose after 10 mg/kg of nor-BNI administered subcutaneously 10 min before agonist administered in mouse; format: functional; conditions: sc, route subcutaneous
In short: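 Male albino Swiss mice (20-25 g) given compound sc in saline with 0.5% CMC (0.1-10 mg/kg) 30 min before testing. nor-BNI 10 mg/kg sc given 10 min before agonist. Acetylcholine-induced abdominal constrictions were counted for 5 min after ip acetylcholine. ED50 is the dose that halves constrictions relative to vehicle.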

[6] = biological target: Opioid receptors; delta & kappa (Homo sapiens) (UniProt P41145+P41143); assay: (§2) Ratio of affinity towards delta to kappa opioid receptor; format: protein assay
[7] = biological target: Opioid receptors; mu & kappa (UniProt P41145+P35372); assay: Ratio of affinity towards mu and kappa opioid receptors; format: protein assay
Mu-type opioid receptor [8] = biological target: T2, Mu-type opioid receptor; assay: Tested for binding affinity by [3H]diprenorphine displacement for Opioid receptor mu 1 was carried on crude membrane fractions obtained from the whole rat brain minus cerebellum..; format: tissue-based
In short: as §1, with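 “and DADLE” for “and DAMGO”, “and δ” for “and µ”, “µM DAMGO” for “µM DPDPE”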

[9] = biological target: T1, Delta-type opioid receptor; assay: Tested for binding affinity by [3H]diprenorphine displacement for Opioid receptor delta 1 are carried on crude membrane fractions obtained from the whole rat brain minus cerebellum.; format: tissue-based; in short: as §1
Cavia porcellus = species on record: Cavia porcellus; assay: as §2

T2 sequence (P33535 whole entry): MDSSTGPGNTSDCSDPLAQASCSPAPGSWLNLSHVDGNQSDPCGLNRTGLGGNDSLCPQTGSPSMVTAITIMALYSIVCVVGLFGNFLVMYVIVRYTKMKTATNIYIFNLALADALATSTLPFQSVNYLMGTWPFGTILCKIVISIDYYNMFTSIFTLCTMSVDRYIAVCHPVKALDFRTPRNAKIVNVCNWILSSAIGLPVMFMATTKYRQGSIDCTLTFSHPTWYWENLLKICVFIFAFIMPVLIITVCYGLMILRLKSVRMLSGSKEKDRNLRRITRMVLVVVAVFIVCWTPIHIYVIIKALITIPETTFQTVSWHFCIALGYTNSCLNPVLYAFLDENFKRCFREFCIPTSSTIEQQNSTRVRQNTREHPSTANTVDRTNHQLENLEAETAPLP
Chain of Opioid receptors; mu & kappa (P35372 whole entry, looked up): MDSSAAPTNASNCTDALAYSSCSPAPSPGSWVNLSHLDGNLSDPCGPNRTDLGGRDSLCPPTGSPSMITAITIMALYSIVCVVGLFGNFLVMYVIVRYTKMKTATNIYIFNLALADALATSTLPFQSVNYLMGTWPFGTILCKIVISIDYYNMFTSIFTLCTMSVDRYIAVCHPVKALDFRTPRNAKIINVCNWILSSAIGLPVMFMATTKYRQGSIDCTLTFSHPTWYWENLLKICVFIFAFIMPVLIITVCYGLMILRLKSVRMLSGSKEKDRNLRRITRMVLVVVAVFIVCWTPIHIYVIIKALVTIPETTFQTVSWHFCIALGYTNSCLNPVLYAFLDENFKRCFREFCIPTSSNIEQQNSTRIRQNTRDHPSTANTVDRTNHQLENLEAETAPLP
Chain of Opioid receptors; mu & kappa (P41145 whole entry, looked up): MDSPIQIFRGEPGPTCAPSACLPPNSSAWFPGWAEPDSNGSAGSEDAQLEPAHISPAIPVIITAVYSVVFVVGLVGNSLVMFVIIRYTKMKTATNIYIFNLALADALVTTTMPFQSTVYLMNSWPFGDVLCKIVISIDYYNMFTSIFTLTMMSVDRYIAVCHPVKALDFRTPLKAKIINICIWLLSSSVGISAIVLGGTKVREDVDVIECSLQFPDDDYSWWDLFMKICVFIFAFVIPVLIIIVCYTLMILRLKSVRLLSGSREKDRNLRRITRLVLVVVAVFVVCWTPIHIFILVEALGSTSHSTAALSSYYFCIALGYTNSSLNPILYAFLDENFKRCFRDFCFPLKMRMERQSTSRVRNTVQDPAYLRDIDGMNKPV
T1 sequence (P33533 whole entry): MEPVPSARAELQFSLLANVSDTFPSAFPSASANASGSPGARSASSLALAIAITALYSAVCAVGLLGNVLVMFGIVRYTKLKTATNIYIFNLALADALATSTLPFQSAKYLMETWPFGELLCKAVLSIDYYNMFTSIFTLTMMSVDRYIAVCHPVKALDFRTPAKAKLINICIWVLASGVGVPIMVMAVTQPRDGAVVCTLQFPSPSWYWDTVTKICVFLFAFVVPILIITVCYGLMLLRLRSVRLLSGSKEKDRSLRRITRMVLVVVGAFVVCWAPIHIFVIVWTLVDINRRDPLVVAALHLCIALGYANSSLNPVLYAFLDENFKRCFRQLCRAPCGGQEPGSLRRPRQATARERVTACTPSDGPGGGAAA
Chain of Kappa-type opioid receptor (P41144 whole entry): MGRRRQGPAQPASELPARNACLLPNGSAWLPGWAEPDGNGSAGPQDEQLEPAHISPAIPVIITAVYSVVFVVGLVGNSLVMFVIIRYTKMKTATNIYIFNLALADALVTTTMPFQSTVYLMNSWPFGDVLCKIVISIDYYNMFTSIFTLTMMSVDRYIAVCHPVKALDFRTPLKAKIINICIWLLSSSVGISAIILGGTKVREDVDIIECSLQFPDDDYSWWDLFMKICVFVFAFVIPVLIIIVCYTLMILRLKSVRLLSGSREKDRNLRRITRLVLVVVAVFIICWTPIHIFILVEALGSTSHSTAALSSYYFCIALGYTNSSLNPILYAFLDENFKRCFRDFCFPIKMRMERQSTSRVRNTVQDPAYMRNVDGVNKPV
Chain of Opioid receptors; delta & kappa (Homo sapiens) (P41143 whole entry, looked up): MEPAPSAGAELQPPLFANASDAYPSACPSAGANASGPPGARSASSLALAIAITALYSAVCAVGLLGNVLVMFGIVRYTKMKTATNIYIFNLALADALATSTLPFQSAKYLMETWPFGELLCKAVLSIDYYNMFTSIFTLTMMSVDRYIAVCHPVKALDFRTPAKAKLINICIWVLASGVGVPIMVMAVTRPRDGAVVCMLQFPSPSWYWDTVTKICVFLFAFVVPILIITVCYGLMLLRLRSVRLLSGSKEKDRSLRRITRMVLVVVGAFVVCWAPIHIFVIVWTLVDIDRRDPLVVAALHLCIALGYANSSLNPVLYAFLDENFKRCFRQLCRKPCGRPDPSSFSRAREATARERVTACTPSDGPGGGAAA
Chain of Opioid receptors; delta & kappa (Homo sapiens) (P41145 whole entry, looked up): as the sequence (P41145 whole entry, looked up) above

Row | Compound | pKi [1] | pKi [2] | ED50 (Mus musculus [3]) [mg/kg] | pKi (Mu-type opioid receptor [4]) | ED50 (Mus musculus [5]) [mg/kg] | Ratio [6] | Selectivity ratio [7] | pKi (Mu-type opioid receptor [8]) | pKi [9] | Selectivity ratio (Cavia porcellus)
1 | CCCCC(=N)NCCCCCNC(=O)C(CC(C)C)NC(=O)CNC(=O)[C@]1(c2ccccc2)CC1CN1CC[C@@]2(C)c3cc(O)ccc3CC1C2C (some centres not stated) | 5.56 | 8.17 | 9.2 | 5.60 | 0.88 | – | – | – | – | –
2 | CC(C)CC(NC(=O)[C@]1(c2ccccc2)CC1CN1CC[C@@]2(C)c3cc(O)ccc3CC1C2C)C(=O)NCCCCCCN (some centres not stated) | 5.47 | 6.62 | – | 5.51 | – | 14.1 | 12.7 | – | – | –
3 | COC(=O)[C@]1(c2ccccc2)C[C@@H]1CN1CC[C@@]2(C)c3cc(O)ccc3CC1[C@@H]2C | – | – | – | – | – | – | – | < 4.60 | < 4.60 | –
4 | CCCCC(=N)NCCCCCCNC(=O)C(CC(C)C)NC(=O)CNC(=O)[C@]1(c2ccccc2)CC1CN1CC[C@@]2(C)c3cc(O)ccc3CC1C2C (some centres not stated) | 5.65 | 8.28 | 11.9 | 5.67 | 1.1 | – | – | – | – | –
5 | CCCCC(=N)NCCCCNC(=O)C(CC(C)C)NC(=O)CNC(=O)[C@]1(c2ccccc2)CC1CN1CC[C@@]2(C)c3cc(O)ccc3CC1C2C (some centres not stated) | 5.44 | 7.99 | – | 5.48 | – | – | 325 | – | – | 359
6 | CCC(=N)NCCCCCCNC(=O)C(CC(C)C)NC(=O)[C@]1(c2ccccc2)CC1CN1CC[C@@]2(C)c3cc(O)ccc3CC1C2C (some centres not stated) | 5.45 | 6.93 | – | 5.53 | – | – | 25.3 | – | – | 30.5
7 | CC(C)CC(NC(=O)CNC(=O)[C@]1(c2ccccc2)CC1CN1CC[C@@]2(C)c3cc(O)ccc3CC1C2C)C(=O)NCCCCN (some centres not stated) | 4.98 | 6.57 | – | 4.88 | – | – | 49.1 | – | – | 38.7
